Test: Toxicity liver stage against HepG2, at 10uM
Type: cell-based
Set-up: test concentration 10 uM, cell line HepG2-A16-CD81EGFP
Settings: human, HepG2-A16-CD81EGFP cells; read-out: INHIBITION
Summary of the method: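 Uninfected HepG2-A16-CD81EGFP cells, 3 × 10^3 per well, 1536-well, plated on prespotted compound at 10 μM final, parasite-free screening media added to match infected plates; puromycin 10 μM positive, DMSO 0.5% negative; run in parallel with 48 h PbLuc assay at 37 °C, 5% CO2; viability by CellTiter-Glo luminescence, normalized to controls.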

Row | SMILES | cytotoxicity at 10 µM [%]
1 | CCOCc1nc(N2CCOCC2)sc1C(=O)NCc1ccco1 | 1.64
2 | CC(C)NC(=O)CSc1nc2c(cnn2CCO)c(=O)[nH]1 | -8.72
3 | O=C1CCCN1Cc1ncn2c1CN(S(=O)(=O)c1cccs1)CCC2 | 4.76
4 | Cn1cc(C(=O)NCc2cn3c(n2)CN(Cc2ccncc2)CC3)cn1 | 5.71
5 | O=C(O)c1nnn(Cc2ccc(F)cc2)c1-c1cccnc1 | -6.21
6 | Cc1ccc(C2NC(=O)c3cc(C(C)C)sc3N2)cc1 (configuration not stated) | 7.96
7 | Cc1nc(C2CCCCN2S(C)(=O)=O)no1 (configuration not stated) | 9.23
8 | CC(C)OCCCNS(=O)(=O)c1ccc2c(c1)NC(=O)C(C)O2 (configuration not stated) | 0.893
9 | CCCn1ncc(CN(Cc2cccnc2)Cc2cccs2)c1C | 1.64
10 | Cc1ccc(N(C)[C@@H]2CC[C@@H]3CN(C(=O)C4CCOCC4)C[C@@H]32)nn1 | -4.43
11 | CCC(CC)(CNC(=O)c1cccn1Cc1cccnc1)N(C)C | -53.6
12 | Cc1cc(C)n(C2CN(CCC(N)=O)C2)n1 | -5.04
13 | Cc1c(C(=O)N2CCCN(S(C)(=O)=O)CC2)cnn1C | 17.2
14 | CC(C)(C)C(NC(=O)CCCS(C)(=O)=O)c1ccc(F)cc1F (configuration not stated) | 8.87
15 | CCc1ncnc(N2CCOCC2C(N)=O)c1F (configuration not stated) | -4.73
16 | N#Cc1cccc(CN(CC(=O)N2CCCC2)CC2CCCO2)c1 (configuration not stated) | -5.52
17 | CCOC(=O)C1CCN(C(=O)CN2CCCC2Cc2ccccc2)CC1 (configuration not stated) | 12.7
18 | COc1ccc(CNC(=O)CCc2c(C)noc2C)cc1F | -6.87
19 | CCS(=O)(=O)c1nccn1-c1cccc(F)c1 | 3.12
20 | CCN(CCCNc1ncnc2cc(F)c(F)cc12)S(C)(=O)=O | 37.7
21 | Cn1c(CN2CCOC(Cn3cncn3)C2)nc2ccccc21 (configuration not stated) | -4.76
22 | O=C(c1ccc(Br)cc1F)N1CCc2ccncc21 | -1.16
23 | CCOCCS(=O)(=O)N(CC)Cc1ccc(Cl)s1 | -6.15
24 | Cc1cccc(N2CCC(NC(=O)CCCc3cccs3)CC2)n1 | -12.5

Row | SMILES | cytotoxicity at 10 µM [%]
25 | O=C(c1cccnc1)N1CCc2c(COCC3CC3)cncc2C1 | -77.2
26 | COc1ccc(CN2CC[C@@]3(O)CCCC[C@H]3C2)cc1C(=O)O | -3.12
27 | O=C1NCCN1CCNc1cc(-c2ccncc2)nc2ccnn12 | -4.76
28 | CN(CC1Cc2ccccc2CN1C)C(=O)CSc1ccccn1 (configuration not stated) | -1.32
29 | Cc1n[nH]c(C)c1CCNC(=O)C1CCCN(Cc2ccco2)C1 (configuration not stated) | -6.23
30 | COC(=O)c1cc2n(n1)CCN(C(=O)c1csc(CN(C)C)n1)C2 | -8.44
31 | Cc1nc[nH]c1-c1nccn1CCN1CCCC1=O | -6.88
32 | CN(Cc1cccnc1)CC1CCOc2ccccc2C1 (configuration not stated) | -4.92
33 | Cc1nc(C)n(C2CCCN(C(=O)CCOC(C)C)C2)n1 (configuration not stated) | -1.92
34 | CCn1cnnc1C1CCN(C(=O)c2ccoc2C)CC1 | -8.04
35 | CN(Cc1nc2c(cnn2C)c(=O)[nH]1)Cc1ccco1 | -8.11
36 | CC(C(=O)NCCN1CCCCC1)n1cncn1 (configuration not stated) | -3.37
37 | Cc1noc(Cl)c1CCC(=O)N1CCC(Nc2cccnn2)CC1 | -2.57
38 | COc1cccc2cc(CNCc3ccnc(N(C)C)c3)oc12 | -6.87
39 | CC(c1nc(C(C)(C)C)no1)N1CCN(Cc2ccc(C#N)cc2)CC1 (configuration not stated) | -5.38
40 | Cc1ccccc1OCCC(=O)N1CCC(c2nncn2C)CC1 | -13.3
41 | CCc1nc(CN2CCCN(C(=O)C(CC)OC)CC2)cs1 (configuration not stated) | -15.8
42 | CCOc1ccc(S(=O)(=O)NC(=O)CC2CCCO2)cc1 (configuration not stated) | -16.3
43 | O=C(NCc1ccc2c(c1)OCO2)Nc1cccnc1N1CCCC1 | -13.4
44 | c1ccc(-c2ncc(CNC3CCc4ncnn4C3)cn2)cc1 (configuration not stated) | -0.722
45 | CN(C)Cc1nn(C)c2c1CCN(C(=O)CC1CC1)C2 | -3.86
46 | Cn1cccc1C(=O)N[C@@H]1CN(Cc2cccs2)[C@@H]2COC[C@@H]21 | 8.88
47 | COCCN1C[C@@H]2CC[C@H]1CN(C(=O)CCc1n[nH]c(C)c1C)C2 | -8.92

Reference: ChEMBL document CHEMBL4513216, “Probing the Open Global Health Chemical Diversity Library for Multistage-Active Starting Points for Next-Generation Antimalarials” (ACS Infect Dis, 2020)
